From ChEMBL document CHEMBL4673214, “Synthesis and antibacterial bioactivities of cationic deacetyl linezolid amphiphiles” (Eur J Med Chem, 2018)
The source made the active and inactive calls. The rule behind the calls is not given here.

Legend:
[1] = tested on: Cell membrane; assay: Induction of outer membrane permeabilization in Escherichia coli ATCC 25922 at 20 ug/ml measured for 12 mins by NPN dye based fluorescence assay; details: dose 20.0 µg/ml
Procedure, shortened: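 Mid-log E. coli in HEPES/glucose/KCl at ~10^8 CFU/mL was preincubated 40 min with N-phenylnaphthylamine (10 µM stock). Fluorescence (ex 350/em 420 nm) was read for an 8 min baseline, then every 2 min for 12 min after compound at 20 µg/mL final. Water served as control.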

[2] = tested on: Cell membrane; assay: Induction of cytoplasmic membrane depolarization in Escherichia coli ATCC 25922 at 20 ug/ml measured for 12 mins by DiSC35 dye-based fluorescence assay; format: subcellular; details: dose 20.0 µg/ml
Procedure, shortened: (§1)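 Mid-log bacteria were washed and resuspended at ~10^8 CFU/mL: S. aureus in PBS, E. coli in 5 mM HEPES/5 mM glucose/100 mM KCl (1:1:1). Cells were loaded with diSC35 (10 µM stock) for 30 min (S. aureus) or 40 min (E. coli, plus EDTA). Fluorescence (ex 622/em 670 nm) was read for an 8 min baseline, then every 2 min for 12 min after compound at 20 µg/mL final. Water served as control.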

[3] = tested on: Klebsiella pneumoniae; assay: Antibacterial activity against carbapenem-resistant Klebsiella pneumoniae clinical isolate 9 assessed as reduction in bacterial growth incubated for 16 to 20 hrs by CLSI-based broth microdilution method; format: functional; details: time 16-20 hrs
Procedure, shortened: (§2)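 Clinical isolates tested by broth microdilution in cation-adjusted Mueller-Hinton broth. Cultures grown 4-6 h (~10^8 CFU/mL) were diluted to ~10^6 CFU/mL and mixed 1:1 with compound serial dilutions made from 256 down to 0.5 µg/mL (pre-mixing). Plates held at 37 °C for 16-20 h, then read for growth. Each concentration run in duplicate, whole experiment at least twice.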

[4] = tested on: Klebsiella pneumoniae; assay: Antibacterial activity against carbapenem-resistant Klebsiella pneumoniae clinical isolate 2 assessed as reduction in bacterial growth incubated for 16 to 20 hrs by CLSI-based broth microdilution method; format: functional; details: time 16-20 hrs; procedure, shortened: as §2
[5] = tested on: Enterobacteriaceae; assay: Antibacterial activity against NDM1 producing carbapenem-resistant Enterobacteriaceae clinical isolate 1 assessed as reduction in bacterial growth incubated for 16 to 20 hrs by CLSI-based broth microdilution method; format: functional; details: time 16-20 hrs; procedure, shortened: as §2
[6] = tested on: Escherichia coli; assay: Antibiofilm activity against Escherichia coli ATCC 25922 assessed as inhibition of biofilm formation incubated for 24 hrs by crystal violet staining assay; format: functional
Procedure, shortened: (§3)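 Twofold serial dilutions in MHB received 1:1000-diluted exponential-phase bacteria and were incubated 24 h at 37 °C. Wells were rinsed, stained with 0.1% crystal violet for 10 min and dissolved in ethanol, and OD540 was read. MBIC80 was the concentration inhibiting 80% of biofilm formation versus untreated wells, taken from dose-response curves.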

[7] = tested on: Klebsiella pneumoniae; assay: Antibacterial activity against carbapenem-resistant Klebsiella pneumoniae clinical isolate 10 assessed as reduction in bacterial growth incubated for 16 to 20 hrs by CLSI-based broth microdilution method; format: functional; details: time 16-20 hrs; procedure, shortened: as §2
[8] = tested on: Cell membrane; assay: Induction of cytoplasmic membrane depolarization in Staphylococcus aureus ATCC 29213 at 20 ug/ml measured for 12 mins by DiSC35 dye-based fluorescence assay; format: subcellular; details: dose 20.0 µg/ml; procedure, shortened: as §1
[9] = tested on: Enterobacteriaceae; assay: Antibacterial activity against NDM1 producing carbapenem-resistant Enterobacteriaceae clinical isolate 7 assessed as reduction in bacterial growth incubated for 16 to 20 hrs by CLSI-based broth microdilution method; format: functional; details: time 16-20 hrs; procedure, shortened: as §2
[10] = tested on: Staphylococcus aureus; assay: Antibiofilm activity against Staphylococcus aureus ATCC 29213 assessed as inhibition of biofilm formation incubated for 24 hrs by crystal violet staining assay; format: functional; procedure, shortened: as §3
[11] = tested on: Enterobacteriaceae; assay: Antibacterial activity against NDM1 producing carbapenem-resistant Enterobacteriaceae clinical isolate 8 assessed as reduction in bacterial growth incubated for 16 to 20 hrs by CLSI-based broth microdilution method; format: functional; details: time 16-20 hrs; procedure, shortened: as §2
[12] = tested on: Staphylococcus aureus; assay: Antibiofilm activity against 24 hrs preformed biofilm of Staphylococcus aureus ATCC 29213 assessed as eradication of preformed biofilm incubated for 24 hrs by crystal violet staining assay; format: functional
[13] = tested on: Klebsiella pneumoniae; assay: Antibacterial activity against carbapenem-resistant Klebsiella pneumoniae clinical isolate 3 assessed as reduction in bacterial growth incubated for 16 to 20 hrs by CLSI-based broth microdilution method; format: functional; details: time 16-20 hrs; procedure, shortened: as §2
[14] = tested on: Klebsiella pneumoniae; assay: Antibacterial activity against carbapenem-resistant Klebsiella pneumoniae clinical isolate 8 assessed as reduction in bacterial growth incubated for 16 to 20 hrs by CLSI-based broth microdilution method; format: functional; details: time 16-20 hrs; procedure, shortened: as §2
[15] = Hemolytic activity in sheep RBC incubated for 1 hr; format: ADME, cell-based, Ovis aries, Erythrocyte; details: sheep red blood cells (erythrocytes)
Procedure, shortened: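 Sheep RBCs were resuspended at 5% in PBS and mixed 3:1 with serial dilutions (2560 to 5 µg/mL, pre-mixing levels), then incubated 1 h at 37 °C. After centrifugation, supernatant A540 was read. Hemolysis % was calculated as (A−A0)/(Atotal−A0)×100, with untreated RBCs as 0% and 0.1% Triton X-100 as total lysis.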

[16] = tested on: Escherichia coli; assay: Antibacterial activity against Escherichia coli ATCC 25922 assessed as reduction in bacterial growth incubated 16 to 20 hrs by CLSI-based broth microdilution method; format: functional; details: time 16-20 hrs
Procedure, shortened: (§4)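 Broth microdilution following CLSI, in cation-adjusted Mueller-Hinton broth. Inoculum from a 4-6 h culture (~10^8 CFU/mL), diluted to ~10^6 CFU/mL. Water stocks were serially diluted in MHB (256 to 0.5 µg/mL) and mixed 1:1 with the inoculum. Plates ran 16-20 h at 37 °C. MIC was read visually. Each concentration was tested in duplicate, and the experiment was repeated at least twice.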

[17] = tested on: Klebsiella pneumoniae; assay: Antibacterial activity against carbapenem-resistant Klebsiella pneumoniae clinical isolate 1 assessed as reduction in bacterial growth incubated for 16 to 20 hrs by CLSI-based broth microdilution method; format: functional; details: time 16-20 hrs; procedure, shortened: as §2
[18] = tested on: Enterobacteriaceae; assay: Antibacterial activity against NDM1 producing carbapenem-resistant Enterobacteriaceae clinical isolate 6 assessed as reduction in bacterial growth incubated for 16 to 20 hrs by CLSI-based broth microdilution method; format: functional; details: time 16-20 hrs; procedure, shortened: as §2
[19] = tested on: Escherichia coli; assay: Antibiofilm activity against 24 hrs preformed biofilm of Escherichia coli ATCC 25922 assessed as eradication of preformed biofilm incubated for 24 hrs by crystal violet staining assay; format: functional
[20] = tested on: Cell membrane; assay: Induction of inner membrane permeabilization in Staphylococcus aureus ATCC 29213 at 20 ug/ml measured for 12 mins by propidium iodide staining based fluorescence microscopic analysis; details: dose 20.0 µg/ml
Procedure, shortened: (§5)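 Mid-log bacteria were washed and resuspended at ~10^8 CFU/mL and preincubated with propidium iodide (10 µM stock) for 30 min (S. aureus) or 40 min (E. coli). Fluorescence (ex 535/em 617 nm) was read on a plate for an 8 min baseline, then every 2 min for 12 min after compound at 20 µg/mL final. Water served as control.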

[21] = tested on: Enterobacteriaceae; assay: Antibacterial activity against NDM1 producing carbapenem-resistant Enterobacteriaceae clinical isolate 3 assessed as reduction in bacterial growth incubated for 16 to 20 hrs by CLSI-based broth microdilution method; format: functional; details: time 16-20 hrs; procedure, shortened: as §2
[22] = tested on: Klebsiella pneumoniae; assay: Antibacterial activity against carbapenem-resistant Klebsiella pneumoniae clinical isolate 7 assessed as reduction in bacterial growth incubated for 16 to 20 hrs by CLSI-based broth microdilution method; format: functional; details: time 16-20 hrs; procedure, shortened: as §2
[23] = tested on: Enterobacteriaceae; assay: Antibacterial activity against NDM1 producing carbapenem-resistant Enterobacteriaceae clinical isolate 9 assessed as reduction in bacterial growth incubated for 16 to 20 hrs by CLSI-based broth microdilution method; format: functional; details: time 16-20 hrs; procedure, shortened: as §2
[24] = tested on: Klebsiella pneumoniae; assay: Antibacterial activity against carbapenem-resistant Klebsiella pneumoniae clinical isolate 5 assessed as reduction in bacterial growth incubated for 16 to 20 hrs by CLSI-based broth microdilution method; format: functional; details: time 16-20 hrs; procedure, shortened: as §2
[25] = tested on: Enterobacteriaceae; assay: Antibacterial activity against NDM1 producing carbapenem-resistant Enterobacteriaceae clinical isolate 10 assessed as reduction in bacterial growth incubated for 16 to 20 hrs by CLSI-based broth microdilution method; format: functional; details: time 16-20 hrs; procedure, shortened: as §2
[26] = tested on: Enterobacteriaceae; assay: Antibacterial activity against NDM1 producing carbapenem-resistant Enterobacteriaceae clinical isolate 4 assessed as reduction in bacterial growth incubated for 16 to 20 hrs by CLSI-based broth microdilution method; format: functional; details: time 16-20 hrs; procedure, shortened: as §2
[27] = tested on: Enterobacteriaceae; assay: Antibacterial activity against NDM1 producing carbapenem-resistant Enterobacteriaceae clinical isolate 5 assessed as reduction in bacterial growth incubated for 16 to 20 hrs by CLSI-based broth microdilution method; format: functional; details: time 16-20 hrs; procedure, shortened: as §2
[28] = tested on: Cell membrane; assay: Induction of inner membrane permeabilization in Escherichia coli ATCC 25922 at 20 ug/ml measured for 12 mins by propidium iodide staining based fluorescence microscopic analysis; details: dose 20.0 µg/ml; procedure, shortened: as §5
[29] = tested on: Enterobacteriaceae; assay: Antibacterial activity against NDM1 producing carbapenem-resistant Enterobacteriaceae clinical isolate 2 assessed as reduction in bacterial growth incubated for 16 to 20 hrs by CLSI-based broth microdilution method; format: functional; details: time 16-20 hrs; procedure, shortened: as §2
[30] = tested on: Salmonella enterica; assay: Antibacterial activity against Salmonella enterica ATCC 8387 assessed as reduction in bacterial growth incubated for 16 to 20 hrs by CLSI-based broth microdilution method; format: functional; details: time 16-20 hrs; procedure, shortened: as §4
[31] = tested on: Klebsiella pneumoniae; assay: Antibacterial activity against carbapenem-resistant Klebsiella pneumoniae clinical isolate 4 assessed as reduction in bacterial growth incubated for 16 to 20 hrs by CLSI-based broth microdilution method; format: functional; details: time 16-20 hrs; procedure, shortened: as §2
[32] = tested on: Klebsiella pneumoniae; assay: Antibacterial activity against carbapenem-resistant Klebsiella pneumoniae clinical isolate 6 assessed as reduction in bacterial growth incubated for 16 to 20 hrs by CLSI-based broth microdilution method; format: functional; details: time 16-20 hrs; procedure, shortened: as §2
[33] = tested on: Escherichia coli; assay: Bactericidal activity against early exponential phase of Escherichia coli ATCC 25922 at 6X MIC measured after 6 hrs by time-kill kinetic assay; format: functional, organism-based
Procedure, shortened: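 An overnight culture was diluted 1:10,000 in MHB and shaken at 225 rpm and 37 °C for 2 h (early exponential phase), then exposed to compound. Samples taken at intervals were centrifuged, resuspended in PBS, plated as tenfold dilutions on MHA and incubated overnight at 37 °C. CFU/mL were counted. Biological replicates were run.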

## CC(=O)NC[C@H]1CN(c2ccc(N3CCOCC3)c(F)c2)C(=O)O1 [LINEZOLID]
[1]
  Activity: inactive
[2]
  Activity: inactive
[3]
  MIC: > 64 µg/mL
[4]
  MIC: > 64 µg/mL
[5]
  MIC: > 64 µg/mL
[6]
  MBIC80: >128 µg/mL
  MBIC90: >128 µg/mL
[7]
  MIC: > 64 µg/mL
[8]
  Activity: inactive
[9]
  MIC: > 64 µg/mL
[10]
  MBIC80: 26.8 µg/mL
  MBIC90: 36.1 µg/mL
[11]
  MIC: > 64 µg/mL
[12]
  MBEC: >128 µg/mL
  MBEC80: >128 µg/mL
  MBEC90: >128 µg/mL
[13]
  MIC: > 64 µg/mL
[14]
  MIC: > 64 µg/mL
[15]
  HC50 at 1 h: 550 µg/mL
[16]
  MIC: > 64 µg/mL
[17]
  MIC: > 64 µg/mL
[18]
  MIC: > 64 µg/mL
[19]
  MBEC: >128 µg/mL
  MBEC80: >128 µg/mL
  MBEC90: >128 µg/mL
[20]
  Activity: inactive
[21]
  MIC: > 64 µg/mL
[22]
  MIC: > 64 µg/mL
[23]
  MIC: > 64 µg/mL
[24]
  MIC: > 64 µg/mL
[25]
  MIC: > 64 µg/mL
[26]
  MIC: > 64 µg/mL
[27]
  MIC: > 64 µg/mL
[28]
  Activity: inactive
[29]
  MIC: > 64 µg/mL
[30]
  MIC: > 64 µg/mL
[31]
  MIC: > 64 µg/mL
[32]
  MIC: > 64 µg/mL

## CO[C@@]1(NC(=O)[C@H](C(=O)O)c2ccc(O)cc2)C(=O)N2C(C(=O)O)=C(CSc3nnnn3C)CO[C@@H]21
[33]
  Activity: inactive
